Source: ChEMBL document CHEMBL4177755, “Combating Drug-Resistant Fungi with Novel Imperfectly Amphipathic Palindromic Peptides” (J Med Chem, 2018)

Assays:
[1] = Cytotoxicity against mouse RAW264.7 cells assessed as cell viability at 2 to 64 uM after 24 hrs by MTT assay relative to control; assay type: cell-based; details: read-out: Activity
How it was run: (§1)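 MTT viability assay. RAW264.7 or HEK293T cells at (1.0−2.0) × 10^5 per well were exposed to a peptide concentration series for 24 h at 37 °C in 5% CO2. MTT was then added at 0.5 mg/mL final for 4 h; formazan was dissolved in DMSO and read at 570 nm. Results average three independent trials.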

[2] = Cytotoxicity against HEK293T cells assessed as cell viability at 2 to 64 uM after 24 hrs by MTT assay relative to control; assay type: cell-based, HEK-293T; details: human, read-out: Activity; how it was run: as §1
Escherichia coli [3] = experiment: Antibacterial activity against Escherichia coli 1005 after 24 hrs; assay type: functional; details: Escherichia coli, 1005, 24 h
How it was run: (§2)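 Broth microdilution. Mid-log bacteria in MHB at a final (0.5−1) × 10^5 CFU/mL were mixed with equal volumes of peptide serially diluted in 0.2% BSA. Plates were incubated 24 h at 37 °C and read at A492. MIC is the lowest concentration inhibiting 95% of growth. Each test was repeated at least 3 times.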

Salmonella typhimurium = experiment: Antibacterial activity against Salmonella typhimurium ATCC 14028 after 24 hrs; assay type: functional, Salmonella enterica subsp. enterica serovar Typhimurium; details: Salmonella enterica, ATCC 14028, 24 h; how it was run: as §2
Staphylococcus aureus = experiment: Antibacterial activity against Staphylococcus aureus ATCC 25923 after 24 hrs; assay type: functional; details: ATCC 25923, 24 h
How it was run: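 Modified NCCLS broth microdilution. Mid-log bacteria at (0.5−1) × 10^5 CFU/mL in MHB were mixed 1:1 with peptide serially diluted in 0.2% BSA and incubated 24 h at 37 °C. Absorbance was read at 492 nm; MIC is the lowest concentration inhibiting 95% of growth. At least 3 repeats.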

[4] = Bactericidal activity against Salmonella pullorum ATCC 7913; assay type: functional, Salmonella enterica subsp. enterica serovar Pullorum; details: Salmonella enterica, read-out: MBC99.9
How it was run: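 Wells from the 24 h, 37 °C MHB microdilution plates (bacteria at a final (0.5−1) × 10^5 CFU/mL; peptide diluted in 0.2% BSA) were plated on agar and incubated overnight. MBC is the lowest concentration killing >99.9% of cells. Each test was reproduced at least 3 times.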

Candida albicans [5] = experiment: Antifungal activity against Candida albicans SP3931 after 48 hrs by broth microdilution method; assay type: functional; details: SP3931, 48 h
How it was run: (§3)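 Modified CLSI M27-A2 broth microdilution. Yeast at (0.5−1) × 10^3 CFU/mL in MOPS-buffered RPMI 1640 was mixed 1:1 with peptide serially diluted in 0.2% BSA and incubated 48 h at 28 °C. Absorbance was read at 492 nm; MIC is the lowest concentration inhibiting 95% of growth. Triplicate, three biological replicates.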

Candida albicans [6] = experiment: Antifungal activity against Candida albicans SP3903 after 48 hrs by broth microdilution method; assay type: functional; details: SP3903, 48 h; how it was run: as §3
Candida albicans [7] = experiment: Antifungal activity against Candida albicans SP3902 after 48 hrs by broth microdilution method; assay type: functional; details: SP3902, 48 h; how it was run: as §3
Candida albicans [8] = experiment: Antifungal activity against Candida albicans SP3876 after 48 hrs by broth microdilution method; assay type: functional; details: SP3876, 48 h; how it was run: as §3
Candida albicans [9] = experiment: Antifungal activity against fluconazole-resistant Candida albicans 56452 after 48 hrs by broth microdilution method; assay type: functional; details: Candida albicans, 56452, 48 h; how it was run: as §3
Candida albicans [10] = experiment: Antifungal activity against fluconazole-resistant Candida albicans 17546 after 48 hrs by broth microdilution method; assay type: functional; details: Candida albicans, 17546, 48 h; how it was run: as §3
Pichia kudriavzevii = experiment: Antifungal activity against Candida krusei cgmcc 2.1857 after 48 hrs by broth microdilution method; assay type: functional; details: cgmcc 2.1857, 48 h
How it was run: (§4)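 Modified CLSI M27-A2 broth microdilution. Yeast were suspended in MOPS-buffered RPMI 1640 at a final (0.5−1) × 10^3 CFU/mL and mixed 1:1 with peptide serially diluted in 0.2% BSA. Plates were incubated 48 h at 28 °C and read at A492. MIC is the lowest concentration giving 95% inhibition. Run in triplicate with three biological replicates.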

Candida parapsilosis = experiment: Antifungal activity against Candida parapsilosis cgmcc 2.3989 after 48 hrs by broth microdilution method; assay type: functional; details: Lodderomyces parapsilosis, cgmcc 2.3989, 48 h; how it was run: as §4
Candida albicans [11] = experiment: Fungicidal activity against Candida albicans cgmcc 2.2086 after 96 hrs; assay type: functional; details: cgmcc 2.2086, 96 h, read-out: MFC99.9
How it was run: (§5)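 After the 48 h, 28 °C broth microdilution in MOPS-buffered RPMI 1640 (inoculum (0.5−1) × 10^3 CFU/mL), 50 μL from each well was plated on YM agar for a further 48 h at 28 °C. MFC is the lowest concentration killing at least 99.9% of cells. Triplicate, three biological replicates.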

Candida albicans [12] = experiment: Fungicidal activity against Candida albicans SP3931 after 96 hrs; assay type: functional; details: SP3931, 96 h, read-out: MFC99.9; how it was run: as §5
Candida albicans [13] = experiment: Fungicidal activity against Candida albicans SP3876 after 96 hrs; assay type: functional; details: SP3876, 96 h, read-out: MFC99.9; how it was run: as §5
Candida albicans [14] = experiment: Fungicidal activity against Candida albicans isolated from alveolar fluid after 96 hrs; assay type: functional; details: read-out: MFC99.9; how it was run: as §5
Candida albicans [15] = experiment: Fungicidal activity against fluconazole-resistant Candida albicans 56214 after 96 hrs; assay type: functional; details: Candida albicans, 56214, 96 h; read-out: MFC99.9; how it was run: as §5
Candida albicans [16] = experiment: Fungicidal activity against fluconazole-resistant Candida albicans 17546 after 96 hrs; assay type: functional; details: Candida albicans, 17546, 96 h; read-out: MFC99.9; how it was run: as §5
Candida tropicalis = experiment: Fungicidal activity against Candida tropicalis cgmcc 2.1975 after 96 hrs; assay type: functional; details: cgmcc 2.1975, 96 h, read-out: MFC99.9
How it was run: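 Wells from the 48 h, 28 °C RPMI 1640/MOPS microdilution plates were plated on YM agar and incubated a further 48 h at 28 °C. MFC is the lowest concentration killing at least 99.9% of cells. Run in triplicate with three biological replicates.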

Erythrocyte = experiment: Hemolytic activity in human RBC after 1 hr; assay type: ADME, cell-based
How it was run: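 Fresh human erythrocytes, diluted 10-fold in PBS pH 7.4, were mixed with equal volumes of peptide and held 1 h at 37 °C. After centrifugation at 1000g, supernatant hemoglobin was read at 576 nm. PBS set 0% and 0.1% Triton X-100 set 100% lysis. MHC is the concentration causing 10% hemolysis. At least three experiments were run, each in technical triplicate.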

Escherichia coli [17] = experiment: Antibacterial activity against Escherichia coli ATCC 25922 after 18 hrs in presence of KCl by broth dilution method; assay type: functional; details: ATCC 25922, 18 h
Escherichia coli [18] = experiment: Antibacterial activity against Escherichia coli ATCC 25922 after 18 hrs in presence of MgCl2 by broth dilution method; assay type: functional; details: ATCC 25922, 18 h
Escherichia coli [19] = experiment: Antibacterial activity against Escherichia coli ATCC 25922 after 18 hrs in presence of CaCl2 by broth dilution method; assay type: functional; details: ATCC 25922, 18 h
Candida albicans [20] = experiment: Antifungal activity against Candida albicans cgmcc 2.2086 in presence of NaCl by broth dilution method; assay type: functional
Candida albicans [21] = experiment: Antifungal activity against Candida albicans 58288 after 48 hrs by broth microdilution method; assay type: functional; details: Candida albicans, 58288, 48 h; how it was run: as §3

Substance | viability at 24 h, up to 64 µM [1] [%] | viability at 24 h, up to 64 µM [2] [%] | MIC95 (Escherichia coli [3]) [µM] | MIC95 (Salmonella typhimurium) [µM] | MIC95 (Staphylococcus aureus) [µM] | MBC [4] [µM] | MIC95 (Candida albicans [5]) [µM] | MIC95 (Candida albicans [6]) [µM] | MIC95 (Candida albicans [7]) [µM] | MIC95 (Candida albicans [8]) [µM] | MIC95 (Candida albicans [9]) [µM] | MIC95 (Candida albicans [10]) [µM] | MIC95 (Pichia kudriavzevii) [µM] | MIC95 (Candida parapsilosis) [µM] | MFC (Candida albicans [11]) [µM] | MFC (Candida albicans [12]) [µM] | MFC (Candida albicans [13]) [µM] | MFC (Candida albicans [14]) [µM] | MFC (Candida albicans [15]) [µM] | MFC (Candida albicans [16]) [µM] | other results
H-RRFRFFFRFRR-NH2 | 70 to 80 | 70 to 80 | 4 | 4 | 8 | 4 | 4 | 2 | 4 | 4 | 4 | 2 | 2 | 16 | 16 | 8 | 4 | 8 | 8 | 2 | MFC (Candida tropicalis): 2 µM; HC10 (Erythrocyte): > 128 µM; MIC (Escherichia coli [17]): 4 µM; MIC (Escherichia coli [18]): 2 µM; MIC (Escherichia coli [19]): 4 µM; MIC (Candida albicans [20]): 16 µM; MIC95 (Candida albicans [21]): 2 µM
H-RRIRIIIRIRR-NH2 | > 85 | > 85 | 4 | 4 | 4 | 4 | 2 | 1 | 2 | 1 | 1 | 2 | 2 | 4 | 2 | 4 | 1 | 4 | 2 | 2 | MFC (Candida tropicalis): 2 µM; HC10 (Erythrocyte): > 128 µM; MIC (Escherichia coli [17]): 4 µM; MIC (Escherichia coli [18]): 2 µM; MIC (Escherichia coli [19]): 8 µM; MIC (Candida albicans [20]): 4 µM; MIC95 (Candida albicans [21]): 2 µM
H-RRLRLLLRLRR-NH2 | 70 to 80 | 70 to 80 | 4 | 4 | 4 | 8 | 8 | 2 | 4 | 4 | 4 | 8 | 4 | 64 | 16 | 16 | 4 | 8 | 8 | 16 | MFC (Candida tropicalis): 4 µM; HC10 (Erythrocyte): > 128 µM; MIC (Escherichia coli [17]): 4 µM; MIC (Escherichia coli [18]): 2 µM; MIC (Escherichia coli [19]): 4 µM; MIC (Candida albicans [20]): 64 µM; MIC95 (Candida albicans [21]): 8 µM
H-RRWRWWWRWRR-NH2 | 70 to 80 | 70 to 80 | 4 | 4 | 4 | 4 | 4 | 4 | 4 | 2 | 4 | 4 | 2 | 8 | 8 | 8 | 4 | 8 | 8 | 4 | MFC (Candida tropicalis): 4 µM; HC10 (Erythrocyte): > 128 µM; MIC (Escherichia coli [17]): 4 µM; MIC (Escherichia coli [18]): 2 µM; MIC (Escherichia coli [19]): 8 µM; MIC (Candida albicans [20]): 8 µM; MIC95 (Candida albicans [21]): 2 µM
H-RWRWWWRWR-NH2 | 70 to 80 | 70 to 80 | 2 | 4 | 4 | 8 | 8 | 8 | 8 | 4 | 4 | 1 | 4 | 16 | 16 | 16 | 4 | 16 | 8 | 2 | MFC (Candida tropicalis): 2 µM; HC10 (Erythrocyte): > 128 µM; MIC (Escherichia coli [17]): 4 µM; MIC (Escherichia coli [18]): 2 µM; MIC (Escherichia coli [19]): 4 µM; MIC (Candida albicans [20]): 16 µM; MIC95 (Candida albicans [21]): 4 µM
